Series [1] in a line: Half life in mouse plasma at 2 uM up to 120 mins by UPLC/MS analysis. Type of series: ADME, cell-free. Summed up:
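Mouse plasma with 5% DMSO, prewarmed 15 min at 37 °C; compound final 2.0 μM. Aliquots at 0, 5, 15, 30, 60 and 120 min quenched in cold ACN containing 200 nM warfarin internal standard. Spun 3500g, 15 min, 4 °C; supernatant run on UPLC/MS TQD. Half-life from one-phase decay fit of peak area versus time.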

A short description of series [2]: Half life in PBS buffer at pH 7.4 at 10 uM by UPLC/MS analysis. Type of series: physicochemical. The method in brief: (§1)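 Compound taken from 10 mM DMSO stock to 10 μM in PBS pH 7.4 (prewarmed) or acetate pH 4.5, held at 37 °C with shaking. Samples taken over time and diluted in ACN. Analysed by UPLC BEH C18 (30–100% ACN over 4 min) with qTOF HRMS in positive ion mode. Half-life from one-phase decay fit of peak area versus time.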

A short description of series [3]: Half life in acetate buffer at pH 4.5 at 10 uM by UPLC/MS analysis. It is filed as physicochemical. Summed up:
as §1

For series [4], the target named is Acid ceramidase (Homo sapiens, UniProt Q13510). The series can be described thus: Inhibition of human C-terminal His-tagged acid ceramidase variant 1 expressed in HEK293 cells using fluorogenic substrate Rbm-14-12 preincubated for 30 mins followed by substrate addition measured after 1 hr by fluorogenic assay. It is filed as cell-based.
Series [5] has as its target T1, Acid ceramidase (Homo sapiens, UniProt Q13510).
T1 sequence (Q13510 whole entry): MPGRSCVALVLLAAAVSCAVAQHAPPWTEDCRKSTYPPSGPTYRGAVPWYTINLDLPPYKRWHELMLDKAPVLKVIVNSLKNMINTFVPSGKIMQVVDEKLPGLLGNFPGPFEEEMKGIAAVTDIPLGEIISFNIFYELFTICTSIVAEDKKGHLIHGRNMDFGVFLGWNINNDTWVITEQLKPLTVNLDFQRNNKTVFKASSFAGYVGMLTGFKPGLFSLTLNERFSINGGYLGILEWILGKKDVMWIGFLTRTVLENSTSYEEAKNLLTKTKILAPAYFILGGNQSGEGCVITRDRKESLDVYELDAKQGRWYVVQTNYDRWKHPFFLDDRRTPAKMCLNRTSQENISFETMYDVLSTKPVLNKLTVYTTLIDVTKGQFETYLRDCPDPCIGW
The series can be described thus: Inhibition of acid ceramidase in human A375 cells using fluorogenic substrate Rbm-14-12 preincubated for 2 hrs followed by substrate addition measured after 3 hrs by fluorogenic assay. It is filed as cell-based. The method in brief:
(§2)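 A375 (5 × 10^4) or G-361 (2.5 × 10^4) cells grown in DMEM with 10% FBS and 2 mM glutamine. Compounds or DMSO added 24 h after seeding, 2 h at 37 °C. Rbm-14-12 then added to 20 μM final for 3 h. Stopped with methanol/NaIO4; fluorescence read at ex 355/em 460. Run in triplicate; IC50 from four-parameter fit, mean ± SD of two independent experiments.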

The target of series [6] is T1, Acid ceramidase. Kind of series: Inhibition of acid ceramidase in human G361 cells using fluorogenic substrate Rbm-14-12 preincubated for 2 hrs followed by substrate addition measured after 3 hrs by fluorogenic assay. Type of series: cell-based. Summed up: as §2
The next series has as its system G-361. Kind of series: Cytotoxicity against human G361 cells assessed as […] in cell viability after 72 hrs by MTT assay. The following applies: g-361, 72 h. It is filed as cell-based. (In general: Tetrazolium dyes change colour on reduction, which living cells bring about.)
For the next series, the system named is A-375. Kind of series: Cytotoxicity against human A375 cells assessed as […] in cell viability after 72 hrs by MTT assay. It is filed as cell-based. The following applies: a-375, 72 h.
The target in series [7] is T2, Acid ceramidase (Homo sapiens) (UniProt Q13510).
T2 sequence (whole entry): T1 sequence (Q13510 whole entry)
Kind of series: Covalent binding affinity to recombinant human acid ceramidase assessed as N-terminal CTSIVAEDK peptide adduct formation at 10:1 molar ratio of compound to protein after 1 hr by trypsin digestion-based UPLC-MS analysis. Summed up: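 Purified recombinant human AC (10 μg) preincubated 1 h at 37 °C in 20 mM acetate pH 4.5 with 3 mM DTT. Compound then added at 10:1 molar ratio to protein, 1 h at 37 °C; DMSO control. Stopped with cold acetone, pellet dried, redissolved in 50 mM (NH4)2CO3 pH 8. Trypsin 1:50 w/w overnight at 37 °C; peptides read by LC-MS.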

By half-life is commonly meant the time needed for the level to fall by half in the phase considered. The IC50 is the midpoint of a concentration-inhibition curve.

Activity calls are given as the source filed them.

For the compound `CCCCCCNC(=O)n1cnc2ccccc21`, the half-life at 2 µM in [1] is over 120 min. Further, the half-life at 10 µM in series [2] is 59 min; in series [3] it was over 120 min. On Acid ceramidase [4], half-maximal inhibition (IC50) was put at 6.6 nM.
For the compound `Cc1cccc(CNC(=O)n2c(N)nc3ccccc32)c1`, in series [1], the half-life at 2 µM was under 5 min. Also, the half-life at 10 µM was found to be 11 min in [2] and 27 min in series [3]. Further, at Acid ceramidase [4], it took 8.5 nM to reach half-maximal inhibition (IC50).
As to `CCCCCCNC(=O)Nc1nc2ccccc2[nH]1`, the IC50 against Acid ceramidase [4] was over 10000 nM.
In the case of `CCCCCCNC(=O)n1cc(F)c(=O)[nH]c1=O` [CARMOFUR], the IC50 is 191 nM on Acid ceramidase [5], 20.7 nM at Acid ceramidase [4] and 758 nM on Acid ceramidase [6].
On to `Cc1nc2ccccc2n1C(=O)NCCCCc1ccccc1`, for which the half-life at 2 µM in [1] was found to be 11 min. The half-life at 10 µM in [2] is 7 min; in [3] it was 8 min. On Acid ceramidase [4], this compound had an IC50 of 1 nM.
In the case of `CCCCCCNC(=O)N1C(=O)c2ccccc2C1=O`, the half-life at 2 µM in series [1] was 29 min. For the same compound, the results for the half-life at 10 µM in series [2] and in [3] were 9 min and over 120 min, respectively. Further, on Acid ceramidase [4], half-maximal inhibition (IC50) required 7 nM.
With `CCCCCCNC(=O)n1ncc2ccccc21`, the half-life at 2 µM in [1] was over 120 min. Besides, the half-life at 10 µM in series [2] is 81 min; in series [3], over 120 min. 9.9 nM corresponded to half-maximal inhibition on Acid ceramidase [4] (IC50).
For the compound `Cc1ccc(CNC(=O)n2cnc3ccccc32)cc1`, the half-life at 2 µM in [1] is 94 min. In addition, the Activity result in the series with G-361 and in the series on A-375 was “Non-Toxic” in each case. The half-life at 10 µM in [2] and in [3] was over 120 min in each case. Further, the IC50 against Acid ceramidase [5] was determined as 505 nM; against Acid ceramidase [4], 14.8 nM; against Acid ceramidase [6] it was 928 nM.
In series [1], `O=C(NCCCCc1ccccc1)n1ncc2ccccc21` had a half-life at 2 µM of over 120 min. For the same compound, the half-life at 10 µM in series [2] was 134 min; in series [3], over 120 min. Moreover, on Acid ceramidase [4], the IC50 was 4.7 nM.
In [1], `Cc1ccc(CNC(=O)n2c(N)nc3ccccc32)cc1` returned a half-life at 2 µM of under 5 min. Moreover, the half-life at 10 µM in series [2] worked out at 23 min; in [3], 34 min. This compound also had an IC50 on Acid ceramidase [4] of 7 nM.
Consider `O=C(NCCCCc1ccccc1)Nc1nc2ccccc2s1`, for which, at Acid ceramidase [4], the IC50 was over 10000 nM.
As to `Cc1ccccc1CNC(=O)n1cnc2ccccc21`, the half-life at 2 µM in [1] amounted to 44 min. Further, the half-life at 10 µM in [2] was 58 min; in series [3] it was 82 min. In addition, 55.9 nM corresponded to half-maximal inhibition against Acid ceramidase [4] (IC50).
`Cc1cccc(CNC(=O)n2cnc3ccccc32)c1` yielded a half-life at 2 µM in [1] of 71 min. Moreover, the half-life at 10 µM in series [2] is 56 min; in [3], over 120 min. The compound also showed an IC50 against Acid ceramidase [4] of 8.3 nM.
`CCCCCCNC(=O)Nc1nc2ccccc2o1` came in with an IC50 against Acid ceramidase [4] of over 10000 nM.
For `Nc1nc2ccccc2n1C(=O)NCc1ccccc1`, the half-life at 2 µM in series [1] was found to be 13 min. For the same compound, the half-life at 10 µM in [2] was 13 min; in series [3], 42 min. The IC50 against Acid ceramidase [4] stood at 29.3 nM.
At Acid ceramidase [4], `O=C(NCCCCc1ccccc1)Nc1nc2ccccc2o1` gave an IC50 of over 10000 nM.
Compound `COc1nc2ccccc2n1C(=O)NCCCCc1ccccc1` came in with a half-life at 2 µM in series [1] of over 120 min. The Activity result with G-361 and with A-375 was “Non-Toxic” each time. For the same compound, the half-life at 10 µM in [2] and in [3] was over 120 min each time. For the same compound, the IC50 is 967 nM against Acid ceramidase [5], 13.9 nM on Acid ceramidase [4] and 2780 nM at Acid ceramidase [6]. Also, the result in [7] was Active.
Take `CCCCCCNC(=O)n1nnc2ncccc21`: in series [1], the half-life at 2 µM was under 5 min. The half-life at 10 µM in [2] was 2 min; in series [3], over 120 min. Besides, at Acid ceramidase [4], the IC50 was 2.2 nM.
As for `Cc1ccccc1CNC(=O)n1c(N)nc2ccccc21`, in series [1], the half-life at 2 µM is under 5 min. Besides, the results for the half-life at 10 µM in series [2] and in series [3] were 10 min and 27 min, respectively. Further, the midpoint of inhibition against Acid ceramidase [4], the IC50, lay at 68.4 nM.
For the compound `O=C(NCCCCc1ccccc1)n1nnc2ncccc21`, the half-life at 2 µM in series [1] was under 5 min. Besides, the half-life at 10 µM in series [2] was 2 min; in [3], over 120 min. Besides, on Acid ceramidase [4], the IC50 turned out to be 1.3 nM.
As for `O=C(NCCCCc1ccccc1)N1C(=O)c2ccccc2C1=O`, the half-life at 2 µM in series [1] came to 23 min. The half-life at 10 µM in [2] was 6 min; in series [3], over 120 min. Further, 2.4 nM corresponded to half-maximal inhibition at Acid ceramidase [4] (IC50).
In the case of `O=C(NCCCCc1ccccc1)n1nnc2ccccc21`, in [3], the half-life at 10 µM is over 120 min. At Acid ceramidase [4], this compound displayed a half-maximal inhibitory concentration (IC50) of 2.1 nM.
`CCCCCCNC(=O)n1nnc2ccccc21` returned a half-life at 2 µM in series [1] of 13 min. Further, the half-life at 10 µM in [2] was 17 min; in series [3], over 120 min. The same compound came in with an IC50 against Acid ceramidase [4] of 4.1 nM.
With `O=C(NCc1ccccc1)n1cnc2ccccc21`, the half-life at 2 µM in series [1] turned out to be 108 min. Further, the Activity result with G-361 and in the series on A-375 was “Non-Toxic” in each case. Besides, the half-life at 10 µM is over 120 min in series [2] and 94 min in series [3]. In addition, the IC50 against Acid ceramidase [5] stood at 1060 nM; against Acid ceramidase [4], 22.5 nM; against Acid ceramidase [6] it was 2800 nM.
With `O=C(NCCCCc1ccccc1)n1c(=O)n(C(=O)NCCCCc2ccccc2)c2ccccc21`, the half-life at 2 µM in series [1] is over 120 min. Besides, the half-life at 10 µM in [2] and in series [3] was over 120 min in each case. On Acid ceramidase [4], this compound came in with an IC50 of 21 nM.
On Acid ceramidase [4], `CCCCCCNC(=O)n1c(N)nc2ccccc21` came in with an IC50 of 2.4 nM.
In turn, `O=C(NCCCCc1ccccc1)Nc1nc2ccccc2[nH]1` gave an IC50 on Acid ceramidase [4] of over 10000 nM.
`CCCCCCNC(=O)Nc1nc2ccccc2s1` had an IC50 at Acid ceramidase [4] of over 10000 nM.
Turning to `Nc1nc2ccccc2n1C(=O)NCCCCc1ccccc1`, in [1], the half-life at 2 µM came out at 9 min. Moreover, the half-life at 10 µM in series [2] worked out at 14 min; in series [3], 43 min. On Acid ceramidase [4], the IC50 came out at 0.9 nM.
For `O=C(NCCCCc1ccccc1)n1c(=O)[nH]c2ccccc21`, in that order: over 120 min, over 120 min, over 120 min and over 10000 nM.
In series [1], `O=C(NCCCCc1ccccc1)n1cnc2ccccc21` had a half-life at 2 µM of over 120 min. For the same compound, the Activity result with G-361 and in the series with A-375 was “Non-Toxic” throughout. Besides, the half-life at 10 µM in [2] is 50 min; in series [3] it was over 120 min. For the same compound, the results for the IC50 against Acid ceramidase [5], against Acid ceramidase [4] and against Acid ceramidase [6] were 75.6 nM, 2.5 nM and 230 nM, respectively. Also, in series [7], the outcome was Active.

These data come from ChEMBL document CHEMBL4011628, “Pharmacophore Identification and Scaffold Exploration to Discover Novel, Potent, and Chemically Stable Inhibitors of Acid Ceramidase in Melanoma Cells” (J Med Chem, 2017).
